# An excerpt weighted towards active compounds, which were near 5.7% of everything screened.
# Calb FLC: C. albicans growth inhibition with fluconazole, primary screen, CaCi-2 strain, Alamar Blue fluorescence. growth inhibition, % (concentration not given with the values). AID 1979, 2009. C. albicans CaCi-2 (fluconazole-resistant clinical isolate) + fluconazole, 48 h. hit rate 0.57% among 300,000;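 active = growth inhibition above about 58% in most replicates, limit read from the data, passing the limit was not always enough; inconclusive = exactly half the replicates above a set limit; inactive = most replicates below a set limit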;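 also: all wells also contain fluconazole at 8 µg/ml as a sub-toxic cotreatment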
# Beta cell apopt: inhibitors of cytokine-induced beta cell apoptosis, primary screen, luminescence; INS-1E cytokine-induced death, ATP luminescence, 48 h; percent of positive-control rescue, neutral wells zero; protection from apoptosis, % (concentration not given with the values); AID 435005, 2010; hit rate 0.8% among 300,000;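 active = Every replicate reaches about 75%, or at least half do and their mean reaches it too, limit read from the data; inconclusive = At least half of replicates reach the limit but their mean does not; inactive = Under half of replicates reach the limit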;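 also: higher means more ATP so stronger rescue from cytokine killing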
# CSC inhib: cancer stem cell viability inhibitors, primary screen, luminescence. AID 2717, 2010. cancer stem cell-like cells viability. hit rate 1.1% among 300,000. inhibition, % at 7.5 µM; in the data active = inhibition above about 75%; inconclusive = no clear call, values can overlap the other calls; tested in HMLE shEcad cells
# T cruzi repl: inhibitors of intracellular T. cruzi growth, primary screen, luminescence, NIH3T3 host cells | T. cruzi beta-gal in NIH3T3, 90 h | inhibition, % (no concentration beside the values) | hit rate 1.4% among 300,000 | AID 1885, 2009;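 active = mean inhibition across valid replicates above about 55%, limit read from the data; inconclusive = mean below that limit but half or more replicates reach it; inactive = mean below it, under half of replicates reach it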;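 also: signal also drops with host cell toxicity which is not excluded here; higher percent means less beta-gal luminescence so fewer parasites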
#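 Test system: β-gal T. cruzi (Tulahuen C4) inside NIH/3T3 cells / Quantity: 5,000 cells/well / Measured by: luminescence from GalScreen with 0.05% NP40, read after 60 min / Medium: DMEM plus 2% FBS / Measure: parasite load inhibition, % / Reagent: Tulahuen C4 trypomastigotes, 5000/well / Schedule: co-culture of at least 90 h after 3 h attachment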
# Mdm2-MdmX inh: inhibitors of human Mdm2-MdmX association, primary screen, cell-based, luminescence, split luciferase, SaOS-2, uHTS; hit rate 3% among 330,000; inhibition, % at 8 µM; SaOS-2 split-luciferase Mdm2/MdmX complementation;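 active = inhibition of at least 50% at 8 µM in the primary screen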
# SKKanGAS inh: S. pyogenes SKKanGAS growth inhibitors in kanamycin, primary screen, streptokinase expression inhibitor project, SKKanGAS strain, BacTiter-Glo luminescence. hit rate 1.3% among 300,000. AID 1662, 2009. inhibition, % at 7.5 µM. 6 h;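 active = mean replicate score, as percent of positive control median, at least 50; inconclusive = mean below 50 but one replicate at or above 50; inactive = mean and every replicate below 50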;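 also: strain carries kanamycin resistance gene driven by streptokinase promoter and grows in 40 µg/ml kanamycin; loss of luminescence reflects streptokinase promoter inhibition or plain growth inhibition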
# Numbers stand for hits; - = inactive; ? = inconclusive; . = not tested or not shown.
SMILES,Calb FLC,Beta cell apopt,CSC inhib,T cruzi repl,Mdm2-MdmX inh,SKKanGAS inh
Cc1ccc(N(CCC#N)C(=O)COC(=O)C2CCN(S(=O)(=O)c3ccc(C)c(C)c3)CC2)cc1,-,-,-,-,-,-
Cc1cc(Nc2cccc(Cl)c2Cl)n2ncnc2n1,116,-,-,-,-,-
COc1cc(C(=O)OCC(=O)NC2CCS(=O)(=O)C2)ccc1OCc1c(C)noc1C (configuration not stated),-,-,-,-,-,-
CN(C)S(=O)(=O)c1cccc(-c2nn(-c3ccccc3)cc2/C=C2\SC(=S)NC2=O)c1,.,-,94,.,.,.
N#C/C(=C/c1ccccc1)c1nn(CCO)c(N)c1C#N,-,-,-,-,-,-
O=C(CCCN1C(=O)/C(=C\c2cccs2)SC1=S)NNC(=O)c1ccncc1,-,-,-,-,-,-
O=c1c2ccccc2oc2c1oc1ccccc12,.,.,.,.,-,.
Cc1nc2cc(OCc3cc(C(=O)NC(C)c4cnn(C)c4)no3)ccc2s1 (configuration not stated),-,-,-,-,-,-
O=C1CSC(=Nc2ccc(Cl)cc2)N1Cc1cccnc1,-,-,-,.,-,-
COc1cc(OC)cc(C(=O)NC(=S)N2CCCCC2c2cccnc2)c1 (configuration not stated),-,-,-,62,-,-
Cc1ccccc1C(=O)NNC(=S)Nc1cccc(C(F)(F)F)c1,-,-,-,-,-,-
C=C(C)CSc1nc2sc3c(c2c(=O)n1C1CCCCC1)CCN(C)C3,-,-,-,59,-,-
O=C1COc2ccc(S(=O)(=O)N3CCCC3)cc2N1,-,-,-,-,-,-
c1cncc(-c2nc(NCc3ccc4c(c3)OCO4)c3ccccc3n2)c1,-,-,-,69,-,-
O=C(CSc1ncnc2nc[nH]c12)c1ccccc1,-,-,-,-,-,-
COc1ccc(NC(=O)N2CCCCC2c2cccnc2)cc1 (configuration not stated),-,-,-,66,-,-
CCCc1ccc2oc(C(=O)N3CCNC(=O)C3CC(=O)OC)c(C)c2c1 (configuration not stated),-,.,-,-,-,-
Cc1cc(C)c2c(N)c(C(=O)c3ccccc3Cl)sc2n1,-,-,-,56,-,-
O=C(Nc1ccc(-c2csc(-c3ccccc3)n2)cc1)c1ccccc1Cl,-,.,.,62,-,-
CN(C)c1oc(-c2ccc(OCc3ccc(Cl)cc3)cc2)nc1C#N,-,-,-,63,-,-
Cc1cc2c(cc1S(=O)(=O)CCC(=O)N(C)C1CCCCC1)OCC(=O)N2,-,-,.,-,-,-
COc1ccccc1CCC(=O)Nc1cc(S(=O)(=O)N2CCOCC2)ccc1N1CCCC1,-,-,-,-,-,-
Cc1cc(OCC(=O)Nc2ccc(S(=O)(=O)NC3=NCCCCC3)cc2)c(C(C)C)cc1Cl,-,-,85,-,-,-
CCOC(=O)C1(CCOc2ccccc2)CCN(Cc2cccc3c2OCO3)CC1,-,-,-,65,-,-
COc1cccc(Nc2nc(-c3cccs3)nc3ccccc23)c1,-,-,89,-,-,-
N#C/C(=C/c1ccc(N2CCCCC2)o1)c1cccc(F)c1,-,.,-,56,-,-
CCOC(=O)C1CCN(C2CCN(Cc3nc(-c4ccccc4)no3)CC2)CC1,-,-,-,-,-,-
Fc1cc(F)c(C2SCCN2C(=S)Nc2cccc(C(F)(F)F)c2)c(F)c1 (configuration not stated),-,-,-,-,-,50
CC1(C)S[C@@H]2[C@H](NC(=O)COc3ccccc3)C(=O)N2C1C(=O)OCC1CCCCC1 (some centres not stated),-,-,-,-,-,64

# Screening data (PubChem)
